In assay [1] the target is T1, Glutaminase kidney isoform, mitochondrial (Homo sapiens, UniProt O94925).
T1 sequence (O94925 whole entry): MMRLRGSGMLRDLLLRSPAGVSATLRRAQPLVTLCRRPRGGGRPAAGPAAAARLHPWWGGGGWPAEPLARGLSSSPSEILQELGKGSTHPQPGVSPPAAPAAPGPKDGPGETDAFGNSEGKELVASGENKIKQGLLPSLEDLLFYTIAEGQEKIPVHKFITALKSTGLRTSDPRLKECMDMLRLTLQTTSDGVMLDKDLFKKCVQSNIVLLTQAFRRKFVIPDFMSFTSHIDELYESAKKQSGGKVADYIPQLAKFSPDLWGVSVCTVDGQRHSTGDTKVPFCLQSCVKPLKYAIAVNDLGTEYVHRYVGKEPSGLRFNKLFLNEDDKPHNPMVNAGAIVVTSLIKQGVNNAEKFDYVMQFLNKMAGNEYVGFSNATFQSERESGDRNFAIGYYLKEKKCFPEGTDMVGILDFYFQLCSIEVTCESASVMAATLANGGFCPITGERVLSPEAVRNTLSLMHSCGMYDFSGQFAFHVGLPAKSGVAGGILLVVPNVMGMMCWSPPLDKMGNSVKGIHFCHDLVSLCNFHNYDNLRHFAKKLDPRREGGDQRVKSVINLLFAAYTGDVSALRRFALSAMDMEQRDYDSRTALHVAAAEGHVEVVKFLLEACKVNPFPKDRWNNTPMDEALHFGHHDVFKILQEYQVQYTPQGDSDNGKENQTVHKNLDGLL
The experiment in a line: Inhibition of human GLS1. Put shortly:
(§1)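 Human GLS1 hydrolase activity measured with a commercial GLS1 inhibitor screening kit, following the manufacturer's protocol. Single-point screening was run at 10 μM.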

Assay [2] has as its system MDA-MB-231. The experiment in a line: Antiproliferative activity against human MDA-MB-231 cells after 24 hrs by MTT assay. The class given is functional, cell-based. To be noted: MDA-MB-231, 24 h.
Assay [3] addresses T2, Glutaminase kidney isoform, mitochondrial (Homo sapiens) (UniProt O94925).
T2 sequence (whole entry): T1 sequence (O94925 whole entry)
The experiment in a line: Inhibition of human GLS1 at 10 uM relative to control. Put shortly: as §1

Assay [4] relates to MDA-MB-231. Nature of the assay: Antiproliferative activity against human MDA-MB-231 cells after 24 hrs by MTT assay relative to control. Format: functional. Put shortly: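 MDA-MB-231 cells kept in DMEM with 10% FBS at 37°C, 5% CO2. Seeded at 5×10^3 cells/well and left 24 h, then exposed to compounds at 0.078-10 µM for 24 h. 0.1% DMSO served as the vehicle control. MTT added for 4 h, formazan dissolved in DMSO, absorbance read at 570 nm. IC50 derived. Each run in triplicate, repeated at least three times.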

SMILES strings stand for the structures. pIC50: −log10 of the molar value.

Consider `CC(=O)O[C@H]1C=C([C@H](C)[C@H]2CC(C)=C(C)C(=O)O2)[C@@]2(C)CC[C@H]3[C@@H](C[C@H]4O[C@]45[C@@H](O)C=CC(=O)[C@]35C)[C@@]12O`, for which the pIC50 in assay [1] was 4.74; in assay [2] it was 5.20. This compound also gave an inhibition in assay [3] of 41.4%. The “inhibition (INH)” value in assay [4] was determined as 74.7%.
On to `CC(=O)O[C@H]1C=C([C@H](C)[C@H]2CC(C)=C(C)C(=O)O2)[C@@]2(C)CC[C@H]3[C@@H](C[C@H]4O[C@]45[C@@H](OC(=O)CCCC(=O)Nc4ccc(N6CCOCC6)c(F)c4)C(Nc4ccc(N6CCOCC6)c(F)c4)CC(=O)[C@]35C)[C@@]12O` (some centres not stated), for which, in assay [2], the pIC50 was less than 4.30. In addition, the inhibition in assay [3] was less than 50%. The “inhibition (INH)” value in assay [4] is listed as 0%.
Taken in the same sequence, the figures for `CC(=O)O[C@H]1C=C([C@H](C)[C@H]2CC(C)=C(C)C(=O)O2)[C@@]2(C)CC[C@H]3[C@@H](C[C@H]4O[C@]45[C@@H](OC(=O)/C=C/C(=O)Nc4nccs4)C=CC(=O)[C@]35C)[C@@]12O` were 5.74, less than 50% and 88.4%.
Taken in the same sequence, the figures for `CC(=O)O[C@H]1C=C([C@H](C)[C@H]2CC(C)=C(C)C(=O)O2)[C@@]2(C)CC[C@H]3[C@@H](C[C@H]4O[C@]45[C@@H](OC(=O)CCCC(=O)Nc4nccs4)C=CC(=O)[C@]35C)[C@@]12O` were 6.00, less than 50% and 84.8%.
In assay [2], `CC(=O)O[C@H]1C=C([C@H](C)[C@H]2CC(C)=C(C)C(=O)O2)[C@@]2(C)CC[C@H]3[C@@H](C[C@H]4O[C@]45[C@@H](OC(=O)CCCC(=O)Nc4ccc(F)cc4)C=CC(=O)[C@]35C)[C@@]12O` gave a pIC50 of 6.31. The compound further had an inhibition in assay [3] of less than 50%. Also, in assay [4], the “inhibition (INH)” value is on record as 95.4%.
Taken in the same sequence, the figures for `CC(=O)O[C@H]1C=C([C@H](C)[C@H]2CC(C)=C(C)C(=O)O2)[C@@]2(C)CC[C@H]3[C@@H](C[C@H]4O[C@]45[C@@H](OC(=O)/C=C/C(=O)Nc4nc6ccccc6s4)C=CC(=O)[C@]35C)[C@@]12O` were less than 4.30, less than 50% and 0%.
Taken in the same sequence, the figures for `CC(=O)O[C@H]1C=C([C@H](C)[C@H]2CC(C)=C(C)C(=O)O2)[C@@]2(C)CC[C@H]3[C@@H](C[C@H]4O[C@]45[C@@H](OC(=O)/C=C/C(=O)Nc4ccc(F)cc4)C=CC(=O)[C@]35C)[C@@]12O` were 5.88, less than 50% and 88.9%.

As usually defined, the pIC50 is −log10 of the IC50, conventionally taken in molar units. Broadly, the inhibition is the share of the control response that was lost under treatment. A high value points to a response far below the control.

Source of the values: ChEMBL document CHEMBL4811218, “Discovery and optimization of withangulatin A derivatives as novel glutaminase 1 inhibitors for the treatment of triple-negative breast cancer” (Eur J Med Chem, 2021).
